According to ChEMBL document CHEMBL4725234, “Structure-activity relationship analyses of fusidic acid derivatives highlight crucial role of the C-21 carboxylic acid moiety to its anti-mycobacterial activity” (Bioorg Med Chem, 2020):
Converted amounts (≈) assume the structure as drawn.

Assays:
CHO-K1 = assay: Cytotoxicity against CHOK1 cells assessed as reduction in cell viability; assay type: cell-based; details: Cricetulus griseus
[1] = test system: Mycobacterium tuberculosis; assay: Antimycobacterial activity against Mycobacterium tuberculosis H37Rv; assay type: functional
Method in brief: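 Drug-sensitive M. tuberculosis H37Rv grown in a glycerol-containing medium; MIC99 is the minimum concentration that inhibits growth of 99% of the bacterial population.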

Structure (SMILES) | IC50 (CHO-K1) [µM] | MIC99 [1] [µM]
CCCCCCCCCCCCNC(=O)/C(CCC=C(C)C)=C1\[C@@H](OC(C)=O)C[C@@]2(C)[C@H]1C[C@@H](O)[C@H]1[C@@]3(C)CC[C@@H](O)[C@@H](C)[C@@H]3CC[C@@]12C | > 146 | > 125
CC(=O)O[C@H]1C[C@@]2(C)[C@@H](C[C@@H](O)[C@H]3[C@@]4(C)CC[C@@H](O)[C@@H](C)[C@@H]4CC[C@@]32C)/C1=C(\CCC=C(C)C)C(=O)NNS(=O)(=O)c1ccc(C)cc1 | 48.2 | > 125
CC(=O)O[C@H]1C[C@@]2(C)[C@@H](C[C@@H](O)[C@H]3[C@@]4(C)CC[C@@H](O)[C@@H](C)[C@@H]4CC[C@@]32C)/C1=C(\CCCC(C)C)C(=O)NNS(C)(=O)=O | 97.8 | 10 (≈ 6.11 µg/mL)
CC(=O)O[C@H]1C[C@@]2(C)[C@@H](C[C@@H](O)[C@H]3[C@@]4(C)CC[C@@H](O)[C@@H](C)[C@@H]4CC[C@@]32C)/C1=C(\CCC=C(C)C)C(=O)NS(=O)(=O)c1ccc(F)c(F)c1 | 81.4 | 20 (≈ 13.8 µg/mL)
CC(=O)O[C@H]1C[C@@]2(C)[C@@H](C[C@@H](O)[C@H]3[C@@]4(C)CC[C@@H](O)[C@@H](C)[C@@H]4CC[C@@]32C)/C1=C(\CCC=C(C)C)c1nc(-c2ccc(F)cc2)no1 | 77.4 | > 125
CCCCC(=O)O[C@@H]1CC[C@@]2(C)[C@@H](CC[C@@]3(C)[C@H]2[C@H](O)C[C@H]2/C(=C(\CCC=C(C)C)C(=O)NNS(C)(=O)=O)[C@@H](OC(C)=O)C[C@@]23C)[C@@H]1C |  | 62.5 (≈ 43.3 µg/mL)
CC(=O)O[C@H]1C[C@@]2(C)[C@@H](C[C@@H](O)[C@H]3[C@@]4(C)CC[C@@H](O)[C@@H](C)[C@@H]4CC[C@@]32C)/C1=C(\CCC=C(C)C)C(=O)N1CC(O)C1 |  | 40 (≈ 22.9 µg/mL)
CC(=O)O[C@H]1C[C@@]2(C)[C@@H](C[C@@H](O)[C@H]3[C@@]4(C)CC[C@@H](O)[C@@H](C)[C@@H]4CC[C@@]32C)/C1=C(\CCC=C(C)C)C(=O)NCCO |  | > 125
CCC(=O)O[C@@H]1CC[C@@]2(C)[C@@H](CC[C@@]3(C)[C@H]2[C@H](O)C[C@H]2/C(=C(\CCC=C(C)C)C(=O)NNS(C)(=O)=O)[C@@H](OC(C)=O)C[C@@]23C)[C@@H]1C |  | 7.81 (≈ 5.19 µg/mL)
CCC(=O)O[C@@H]1CC[C@@]2(C)[C@@H](CC[C@@]3(C)[C@H]2[C@H](O)C[C@H]2/C(=C(\CCC=C(C)C)C(=O)NN)[C@@H](OC(C)=O)C[C@@]23C)[C@@H]1C |  | 15.6 (≈ 9.15 µg/mL)
CC(=O)O[C@H]1C[C@@]2(C)[C@@H](C[C@@H](O)[C@H]3[C@@]4(C)CC[C@@H](O)[C@@H](C)[C@@H]4CC[C@@]32C)/C1=C(\CCC=C(C)C)C(=O)NS(=O)(=O)c1ccc(C#N)cc1 |  | 125 (≈ 85.1 µg/mL)
CC[C@H]1CN2CCc3cc(OC)c(OC)cc3[C@@H]2C[C@@H]1C[C@H]1NCCc2cc(OC)c(OC)cc21 [EMETINE] | 0.4 | 
CC(=O)O[C@H]1C[C@@]2(C)[C@@H](C[C@@H](O)[C@H]3[C@@]4(C)CCC(=O)[C@@H](C)[C@@H]4CC[C@@]32C)/C1=C(\CCC=C(C)C)C(=O)NNS(C)(=O)=O |  | 62.5 (≈ 37.9 µg/mL)
CC(=O)O[C@H]1C[C@@]2(C)[C@@H](C[C@@H](O)[C@H]3[C@@]4(C)CC[C@@H](OC(=O)c5ccc(F)cc5)[C@@H](C)[C@@H]4CC[C@@]32C)/C1=C(\CCC=C(C)C)C(=O)O |  | > 125
CC(=O)O[C@H]1C[C@@]2(C)[C@@H](C[C@@H](O)[C@H]3[C@@]4(C)CC[C@@H](OC(=O)c5ccc(S(C)(=O)=O)cc5)[C@@H](C)[C@@H]4CC[C@@]32C)/C1=C(\CCC=C(C)C)C(=O)O |  | 31.3 (≈ 21.9 µg/mL)
CC(=O)O[C@H]1C[C@@]2(C)[C@@H](CC(=O)[C@H]3[C@@]4(C)CCC(=O)[C@@H](C)[C@@H]4CC[C@@]32C)/C1=C(\CCC=C(C)C)C(=O)O |  | 11.9 (≈ 6.1 µg/mL)
CC(=O)O[C@H]1C[C@@]2(C)[C@@H](C[C@@H](O)[C@H]3[C@@]4(C)CC[C@@H](O)[C@@H](C)[C@@H]4CC[C@@]32C)/C1=C(\CCC=O)C(=O)O |  | 40 (≈ 19.6 µg/mL)
